Source: ChEMBL document CHEMBL1275299, “Synthesis and anti-inflammatory activity of derivatives of coumarino-lignoid, cleomiscosin A and its methyl ether” (2010)

Experiments:
Type in all cases: functional
[1] = Antiinflammatory activity in Swiss albino mouse macrophage assessed as inhibition of LPS-induced TNFalpha production at 1 ug/ml treated 30 mins before LPS challenge measured after 24 hrs by ELISA
Method in brief: (§1)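 Peritoneal macrophages from 8-week-old female Swiss albino mice, elicited by i.p. 1% peptone (1 mL) 3 days before harvest and collected by PBS (pH 7.4) lavage, were used at 2 × 10^6 live cells/mL. Cells were kept in RPMI 1640 with 10% heat-inactivated FCS and penicillin/streptomycin at 37 °C, 5% CO2. Adherent cells were kept after 2 h. Compounds were given in DMSO, with a DMSO vehicle control. LPS was 0.5 µg/mL. Cytokines were measured in supernatants by mouse sandwich ELISA kits. n = 4, Student t-test versus vehicle.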

[2] = Antiinflammatory activity in Swiss albino mouse macrophage assessed as inhibition of LPS-induced IL-6 production at 1 ug/ml treated 30 mins before LPS challenge measured after 24 hrs by ELISA; method in brief: as §1
[3] = Antiinflammatory activity in Swiss albino mouse macrophage assessed as inhibition of LPS-induced IL1-beta production at 1 ug/ml treated 30 mins before LPS challenge measured after 24 hrs by ELISA; method in brief: as §1
[4] = Antiinflammatory activity in Swiss albino mouse macrophage assessed as inhibition of LPS-induced TNFalpha production at 10 ug/ml treated 30 mins before LPS challenge measured after 24 hrs by ELISA; method in brief: as §1
[5] = Antiinflammatory activity in Swiss albino mouse macrophage assessed as inhibition of LPS-induced IL-6 production at 10 ug/ml treated 30 mins before LPS challenge measured after 24 hrs by ELISA; method in brief: as §1
[6] = Antiinflammatory activity in Swiss albino mouse macrophage assessed as inhibition of LPS-induced IL1-beta production at 10 ug/ml treated 30 mins before LPS challenge measured after 24 hrs by ELISA; method in brief: as §1

SMILES	inhibition at 1 µg/mL [1] [%]	inhibition at 1 µg/mL [2] [%]	inhibition at 1 µg/mL [3] [%]	inhibition at 10 µg/mL [4] [%]	inhibition at 10 µg/mL [5] [%]	inhibition at 10 µg/mL [6] [%]
O=C(O)Cc1ccccc1Nc1c(Cl)cccc1Cl [DICLOFENAC SODIUM]	46.5	51.1	38.5			
COc1ccc([C@H]2Oc3c(OC)c(Br)c4ccc(=O)oc4c3O[C@@H]2CO)cc1OC	44.8	59.8	50.1	42	60	44.7
COc1cc([C@H]2Oc3c(OC)c([N+](=O)[O-])c4ccc(=O)oc4c3O[C@@H]2CO)c([N+](=O)[O-])cc1OC	76.6	86.4	72	78	80.2	70.2
COc1ccc([C@H]2Oc3c(OC)c(Cl)c4ccc(=O)oc4c3O[C@@H]2CO)cc1OC	50.2	57.5	59.2	49.6	56.2	40.1
COc1cc([C@H]2Oc3c(OC)c([N+](=O)[O-])c4ccc(=O)oc4c3O[C@@H]2COC(C)=O)ccc1OC(C)=O	70.5	87.2	70.4	67.8	82	65.3
COc1cc([C@H]2Oc3c(OC)c(Br)c4ccc(=O)oc4c3O[C@@H]2COC(C)=O)ccc1O	54.5	60.2	55.3	54.2	52.5	58.8
COc1cc([C@H]2Oc3c(OC)c([N+](=O)[O-])c4ccc(=O)oc4c3O[C@@H]2CO[N+](=O)[O-])c([N+](=O)[O-])cc1OC	64.8	81.4	59.1	60.6	79	53.3
COc1cc([C@H]2Oc3c(OC)cc4ccc(=O)oc4c3O[C@@H]2COC(C)=O)ccc1O [DURANTIN A]	73.3	81.9	109	76.2	78.3	74.8
